Bioassay records as filed in PubChem BioAssay.
The full list was thinned out, with hits kept by preference.
CHOP inhibitor = inhibitors of CHOP promoter induction, primary screen, cell-based, unfolded protein response, luciferase reporter; CHO-K1 CHOP-promoter luciferase, tunicamycin-induced, 15-18 h; 220,000 tested, 3.8% active; inhibition, % at 10 µM;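 active = compounds that reduced the stress-induced luciferase reporter signal by more than about 70% of percent inhibition, limit read from the data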
Bfl-1 A1 inh = caspase 3/7 activation in MEF A1-2A-BIM cells, primary screen, A1 inhibitor project, cell-based, luminescence, HTS | Caspase-Glo 3/7 luminescence, 3 h; percent of clofoctol response, vehicle zero | caspase activation, % (concentration not given with the values) | 330,000 tested, 0.066% active;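 active = over half of replicate activation scores above 10%, or exactly half above 10 with the replicate mean above 10; inconclusive = replicate mean below 10 yet half the replicates above 10; inactive = over half of replicates below 10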
UPR XBP1 act = activators of adaptive XBP1 UPR arm, primary screen, cell-based, CHO-XBP1 luciferase reporter, luminescence, uHTS. activation, % at 20 µM. IRE1-XBP1 UPR activation; percent of tunicamycin response, DMSO as zero. 330,000 tested, 0.33% active;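 active = versus positive control, 20 µM dose yields 30% or more activation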
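Material: CHO cell line with stable XBP1 luciferase reporter; schedule: 16-18 h cell attachment at 37 °C, then 6 h compound exposure; signal: glow luminescence from Steady-Glo reagent; medium: serum-containing F12 medium, 10% FBS; benchmarks: tunicamycin 10 µg/mL and vehicle-only wells; read-out: percent activation relative to tunicamycin reference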
UPR CHOP act = activators of apoptotic CHOP UPR arm, primary screen, cell-based, CHO-CHOP luciferase reporter, luminescence, uHTS | UPR activation; percent of tunicamycin response over DMSO baseline | activation, % at 10 µM | 330,000 tested, 0.34% active;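 active = at 10 µM dose, activation of 40% or more, normalized to positive control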
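Test system: CHO CHOP reporter cells. Input: 500 CHO-CHOP cells per well. Medium: F12 with 10% FBS. Technique: luciferase luminescence. Measure: percent activation relative to tunicamycin control. Dosing: 10 µM compound, 0.5% DMSO. Timing: 16-18 h cell attachment, then 6 h compound exposure, 37 °C.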
Large screens that a line does not name were inactive; ! = a repeat was not active.

Cc1ccc(NC2=C(Cl)C(=O)OC2OC(=O)c2ccccc2)c(C)c1 (stereo not drawn)	CHOP inhibitor 74
Cc1c(NC(=O)CN(c2ccc(F)cc2)S(=O)(=O)c2ccccc2)c(=O)n(-c2ccccc2)n1C	none (no result: CHOP inhibitor)
O=C(Cn1ncc2c(=O)oc3ccccc3c21)Nc1nc2ccccc2s1	CHOP inhibitor 88 (no result: Bfl-1 A1 inh, UPR XBP1 act, UPR CHOP act)
O=C(Nc1ccccc1Cc1ccccc1)c1ccccc1NS(=O)(=O)c1ccc(Cl)s1	CHOP inhibitor 71
NC(=O)c1nn(-c2ccccc2)nc1NC(=O)Cn1nnc(-c2ccccc2)n1	CHOP inhibitor 72
CC(C)OC(=O)c1ccc(N2CCN(c3ccc(F)cc3)CC2)nc1	none (no result: CHOP inhibitor)
Cc1cc(C)c2c(CC(=O)Nc3nccs3)coc2c1	CHOP inhibitor 82
CCCCNC1=CC(=O)C(=O)c2ccccc21	none
Cc1ccc(-c2noc(CSc3ccccc3)n2)cc1	none
COc1ccc([C@@H]2C[C@@H](c3ccccc3)Oc3c(C)ccc(C(C)C)c32)cc1	none (no result: CHOP inhibitor)
Cc1cccc(C)c1NC(=O)C(=O)c1cn(C)c2ccccc12	none
FC(F)Oc1ccc(/C=N/NC(=S)Nc2cc(C(F)(F)F)ccc2Cl)cc1	CHOP inhibitor 76
O=C(CSc1nnc(-c2ccncc2)o1)Nc1ccc(F)c(F)c1	Bfl-1 A1 inh 21 (no result: CHOP inhibitor)
CCn1c(-c2ccccc2Cl)nn(CC(=O)NCCc2ccccc2)c1=S	none
COc1ccc(Cl)cc1Nc1nc(NCCO)nc(N2CCCCC2)n1	none (no result: CHOP inhibitor)
COC(=O)c1cccc(NC(=O)CN2CCOCC2)c1	CHOP inhibitor 72
c1ccc(-c2nc(-c3cccs3)[nH]c2-c2ccccc2)cc1	CHOP inhibitor 74
O=C1Nc2cc(Cl)ccc2C1(N1CCNCC1)C(F)(F)F (stereo not drawn)	CHOP inhibitor 80
COc1ccc(Oc2nc(-c3ccccc3)ncc2S(=O)(=O)c2ccccc2)cc1	CHOP inhibitor 73
COc1ccc(Oc2ccc(/C=C/C(=O)c3ccc(O)cc3)cc2[N+](=O)[O-])cc1	CHOP inhibitor 86
Cc1cccc(C2(c3cccc(C)c3)CC2C(=O)Nc2ccc([N+](=O)[O-])cc2O)c1 (stereo not drawn)	CHOP inhibitor 103.3
CCOC(=O)n1c(=O)n(Cc2ccc(Cl)c(Cl)c2)c2ccccc21	CHOP inhibitor 81
Nc1c(C(=O)NCc2ccccc2)c2nc3ccccc3nc2n1CCCN1CCOCC1	CHOP inhibitor 102
COc1ccc(CNc2nc(-c3cccnc3)nn2C(C)=O)cc1	none
O=C1CCCc2[nH]c3cccc(/C(=C/c4ccccc4)c4ccccc4)c3c21	none (no result: CHOP inhibitor)
CCCNC(=O)c1nn2c(C(F)(F)F)cc(-c3ccccc3)nc2c1Cl	none (no result: CHOP inhibitor)
Nc1cc(=O)[nH]c(N2CCN(c3ccccc3)CC2)n1	none
CCc1c(C)sc(NC(=O)C2CC2)c1C(=O)OC(C)C	CHOP inhibitor 81.3
Cc1ccccc1C1=NC(C(F)(F)F)(C(F)(F)F)c2c(n(C)c(=O)n(C)c2=O)N1	none
O=C(Cn1cncc1-c1ccc([N+](=O)[O-])cc1)Nc1cccc2ccccc12	CHOP inhibitor 92 (no result: UPR XBP1 act, UPR CHOP act)
COc1ccc(-c2nc(CSCC(=O)N3CCN(c4cccc(C)c4)C(C)C3)c(C)o2)cc1OC (stereo not drawn)	CHOP inhibitor 76
S=c1[nH]nc(Cc2cccs2)n1-c1ccccc1	none
O=C(O)c1ccc(OCC(O)Cn2c3ccccc3c3ccccc32)cc1 (stereo not drawn)	none
CC(C)(C)c1ccc(CNc2ccc([N+](=O)[O-])cn2)cc1	CHOP inhibitor 87 (no result: UPR XBP1 act, UPR CHOP act)
CCCc1nc(SCC(=O)Nc2nnc(CC)s2)c2c(C)c(C)sc2n1	none
O=c1[nH][nH]c(-c2ccccc2O)c1C(C[N+](=O)[O-])c1ccc(Br)cc1 (stereo not drawn)	none
COc1ccc(O)c(C(=O)CC(=O)c2ccccc2)c1	CHOP inhibitor 93
CC(=O)n1nc(-c2ccccc2)nc1NCc1ccc(F)cc1	CHOP inhibitor 74
COc1cccc(Cn2c(Oc3cccc(C)c3)nc3c2c(=O)n(C)c(=O)n3C)c1	CHOP inhibitor 79
CC(C)(C)C1CCc2c(sc(NC(=O)CSc3ncn[nH]3)c2C#N)C1 (stereo not drawn)	none
CCOC(=O)C1=C(CC)OC(N)=C(C#N)C1c1ccc(OC)c(C)c1OC (stereo not drawn)	none
COc1ccccc1OCC(=O)OC/C(O)=C(\C#N)c1nc2ccccc2[nH]1	none
CCCn1c(O)c(C=Nc2ccccc2)sc1=S	CHOP inhibitor 87
O=C(NC1CCCCC1)C(c1ccccc1)N1CCc2ccccc21 (stereo not drawn)	none
Oc1cc(-c2ccccc2)c2ccccc2c1	CHOP inhibitor 101
C=CCN1C(=O)/C(=C2/Sc3ccc(OC)cc3N2C)SC1=NCc1ccccc1	none
C/C(=N\NC(=O)c1ccccc1)c1ccc(N2CCOCC2)cc1	none
COc1ccc2c(c1)c1nc3ccccc3nc1n2Cc1ccc(OC)c(OC)c1	CHOP inhibitor 85 (no result: UPR XBP1 act, UPR CHOP act)
CCCC(=O)NC(c1ccc(OC)cc1)c1ccc2cccnc2c1O (stereo not drawn)	CHOP inhibitor 82.0
Cc1ccc(N(C(=O)c2csnn2)C(C(=O)NC2CCCC2)c2cccnc2)cc1 (stereo not drawn)	none (no result: CHOP inhibitor)
CCOc1ccc(-c2nnc3ccc(SCC(=O)Nc4nc5ccccc5s4)nn23)cc1	CHOP inhibitor 70
CC1CCN(CCCCOc2cccc(Br)c2)CC1	none
C=C1C[C@H](O)[C@@H]2[C@H](OC(=O)[C@H]2C)[C@H]2[C@H](C)[C@@H](O)C[C@@H]12	none (no result: CHOP inhibitor)
Cc1nn(CCCC(=O)Nc2cc(Oc3ccccc3)cc([N+](=O)[O-])c2)c(C)c1[N+](=O)[O-]	none
O=c1c2ccccc2cnn1CCOc1ccccc1	none
COc1ccc(/C=C/C(=O)c2ccc(O)cc2)cc1COc1ccc(F)cc1	CHOP inhibitor 85
CCCCn1c(NC(=O)CC)c(C#N)c2nc3ccccc3nc21	CHOP inhibitor 94
COc1cc(/C=C(\C#N)C(N)=O)ccc1OS(=O)(=O)c1ccc(C)cc1	none
CC(C)(C)c1ccc(NC(=O)Cn2cnc3cc([N+](=O)[O-])ccc3c2=O)cc1	CHOP inhibitor 91
Cc1ccc(C(=O)OC2CCS(=O)(=O)c3sccc32)cc1 (stereo not drawn)	CHOP inhibitor 77
C(=N\Nc1nc2ccccc2[nH]1)/c1cccc2cccnc12	CHOP inhibitor 88
Oc1c(C(c2ccco2)N2CCN(C(c3ccccc3)c3ccccc3)CC2)sc2ncnn12 (stereo not drawn)	CHOP inhibitor 95
Cn1cc(S(=O)(=O)N2CCCC2)cc1C(=O)NCc1ccc(F)cc1	none (no result: CHOP inhibitor)
O=C1NC(=Nc2ccc(F)cc2)SC1Cc1ccc(F)cc1 (stereo not drawn)	none
Oc1ccccc1N=Nc1ccccc1O	CHOP inhibitor 73 (no result: Bfl-1 A1 inh, UPR XBP1 act, UPR CHOP act)
